{"data": "Measured values of several laboratories", "target": "Eukaryotic translation initiation factor 2-alpha kinase 1 (EIF2AK1, Homo sapiens, UniProt Q9BQI3)", "note": "Protocols differ between the studies behind these lines."}
{"SMILES": "C[C@H](c1ccc(F)cc1)N(Cc1cccc(C(=O)O)c1)C(=O)c1cnc2ccccc2c1", "effect on": "cell-free assay", "technique": "competition with immobilised ligand", "tested at": "1 µM", "remaining binding [%]": 84}
{"SMILES": "COc1ncc2cc3ccccc3nc2c1C#N", "effect on": "cell-free assay", "technique": "competition with immobilised ligand", "tested at": "5 µM", "remaining binding [%]": 100}
{"SMILES": "Cc1cnn2ncc(-c3ccnc(N(C)C)n3)c2c1", "effect on": "binding", "tested at": "1 µM", "remaining binding [%]": 84}
{"SMILES": "CC(=O)C1=C(C)N(c2cccc(C(F)(F)F)c2)C(=O)N[C@@H]1c1ccc(C#N)nc1", "effect on": "cell-free assay", "technique": "competition with immobilised ligand", "tested at": "1 µM", "remaining binding [%]": 100}
{"SMILES": "CN(c1nccc(-c2cnn3ncccc23)n1)C1CC1", "effect on": "binding", "tested at": "1 µM", "remaining binding [%]": 100}
{"SMILES": "CN1CCN(c2cnc3c(C4CCN(C(=O)c5ccc(OC(F)(F)F)cc5N)CC4)ncnc3c2)CC1", "effect on": "cell-free assay", "technique": "competition with immobilised ligand", "tested at": "1 µM", "remaining binding [%]": 100}
{"SMILES": "CCN1CCN(Cc2ccc(C(=O)Nc3ccc(C)c(Oc4ccc5c(c4)CC(=O)N5)c3)cc2C(F)(F)F)CC1", "effect on": "binding", "technique": "competition with immobilised ligand", "tested at": "1 µM", "remaining binding [%]": 100}
{"SMILES": "CN(CCCC(F)(F)F)c1nccc(-c2cnn3ncccc23)n1", "effect on": "binding", "tested at": "1 µM", "remaining binding [%]": 100}
{"SMILES": "O=C(NCc1ncc(C(F)(F)F)cc1Cl)c1ccc2c(c1)C1(CCS(=O)(=O)CC1)[C@@H](C1CC1)N2S(=O)(=O)c1ccc(F)cc1", "effect on": "cell-free assay", "technique": "competition with immobilised ligand", "tested at": "1 µM", "remaining binding [%]": 94}
{"SMILES": "F[C@@H]1CCN(c2nccc(-c3cnn4ncccc34)n2)C1", "effect on": "binding", "tested at": "1 µM", "remaining binding [%]": 100}
{"SMILES": "O=C(c1ccc(Nc2nccc(-c3cc4ccccc4s3)n2)cc1)N1CCC(N2CCCC2)CC1", "effect on": "binding", "technique": "competition with immobilised ligand", "tested at": "1 µM", "remaining binding [%]": 100}
{"SMILES": "C[C@@H]1CCN(c2nccc(-c3cnn4ncccc34)n2)C1", "effect on": "binding", "tested at": "1 µM", "remaining binding [%]": 79}
{"SMILES": "Cc1nc(N2CC[C@@H](O)C2)ncc1-c1cc(C(F)(F)F)cc2[nH]ncc12", "effect on": "binding", "technique": "competition with immobilised ligand", "tested at": "1 µM", "remaining binding [%]": 98}
{"SMILES": "CC1CCCN1c1nccc(-c2cnn3ncccc23)n1 (stereo not shown)", "effect on": "binding", "tested at": "1 µM", "remaining binding [%]": 100}
{"SMILES": "O=C(Nc1c[nH]nc1C(=O)NC1CCNCC1)c1cc(F)cc(F)c1", "effect on": "binding", "technique": "competition with immobilised ligand", "tested at": "1 µM", "remaining binding [%]": 91}
{"SMILES": "CO[C@@H](C)c1c(Nc2ccc([C@H](N(C)C(=O)C3CCS(=O)(=O)CC3)C(F)(F)F)cc2)cnc2cc(Cl)nn12", "effect on": "cell-free assay", "technique": "competition with immobilised ligand", "tested at": "1 µM", "remaining binding [%]": 100}
{"SMILES": "C[C@@H](c1ccc(-n2cnc3c(N)ncnc32)cc1)N1CCc2nn(C)c(Cc3ccccc3)c2C1=O", "effect on": "binding", "technique": "competition with immobilised ligand", "tested at": "0.1 µM", "remaining binding [%]": 66}
{"SMILES": "O=C(NCCCN1CCOCC1)c1ccc(Nc2ncc(Cl)c(-c3ccc(Cl)s3)n2)cc1", "effect on": "binding", "technique": "competition with immobilised ligand", "tested at": "1 µM", "remaining binding [%]": 97}
{"SMILES": "COc1cnc(Nc2cccc(S(N)(=O)=O)c2)nc1N1CCN(c2ccccc2)CC1", "effect on": "binding", "technique": "competition with immobilised ligand", "tested at": "1 µM", "remaining binding [%]": 100}
{"SMILES": "COc1ccnn2ncc(-c3ccnc(N(C)C)n3)c12", "effect on": "binding", "tested at": "1 µM", "remaining binding [%]": 95}
{"SMILES": "C[C@@H](c1cccc(C#N)c1)n1cc(Cl)cc(C(N)=O)c1=N", "effect on": "cell-free assay", "technique": "competition with immobilised ligand", "tested at": "1 µM", "remaining binding [%]": 95}
{"SMILES": "O=C(c1ccc(Nc2ncc(Cl)c(-c3ccc(Cl)s3)n2)cc1)N1CCC(N2CCCC2)CC1", "effect on": "binding", "technique": "competition with immobilised ligand", "tested at": "1 µM", "remaining binding [%]": 86}
